From ChEMBL document CHEMBL1129331, “Synthesis and physicochemical, biological, and pharmacological properties of new bile acids amidated with cyclic amino acids” (J Med Chem, 1996)
Values after ≈ are worked out from the molar mass of the structure shown.

Experiments:
[1] = tested on: Rattus norvegicus; test: Secretion of Bile acids in Bile Fistula rats after the iv administration of compound, expressed as the residual secretion rate; type: ADME, organism-based; conditions: in vivo
Method in brief: (§1)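 Male Sprague-Dawley rats (300-330 g), urethane-anesthetized, bile duct cannulated. After 1 h baseline, sodium salt infused via femoral vein at 10 μmol/min/kg for 1 h; bile collected at 15-min intervals for 3 h. Flow measured gravimetrically; bile acids, cholesterol and phospholipid measured enzymatically. Smax and Tmax read from secretion-time plots; Rs is the rate at hour 3. Mean ± SD, n=6.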

[2] = tested on: Rattus norvegicus; test: Secretion of Bile in Bile Fistula rats after the iv administration of compound, expressed as the residual secretion rate i; type: ADME, organism-based; conditions: in vivo; method in brief: as §1
[3] = tested on: Rattus norvegicus; test: Secretion of cholesterol in Bile Fistula rats after the iv administration of compound, expressed as the residual secretion rate; type: ADME, organism-based; conditions: in vivo; method in brief: as §1
[4] = tested on: Rattus norvegicus; test: Secretion of phospholipid in Bile Fistula rats after the iv administration of compound, expressed as the residual secretion rate i; type: ADME, organism-based; conditions: in vivo; method in brief: as §1
[5] = Water solubility was determined; type: ADME; conditions: read-out: WS
Method in brief: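 Protonated form; measured on saturated solutions at pH 1.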

[6] = tested on: Rattus norvegicus; test: Alkaline phosphatase in Bile Fistula rats after iv coinfusion of TCDCA and compound.; type: ADME, organism-based; conditions: in vivo
Method in brief: (§2)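 Bile fistula Sprague-Dawley rats (200-250 g). TCDCA and test bile acid given as sodium salts, coinfused via jugular vein, each at 8 μmol/min/kg for 1 h. Bile collected at 30-min intervals for 3 h. Calcium, ALP and LDH in bile measured enzymatically; bile acid composition by HPLC (65% methanol, 15 mM ammonium acetate, pH 5.4). Mean ± SD.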

[7] = tested on: Rattus norvegicus; test: Lactate dehydrogenase in Bile Fistula rats after iv coinfusion of TCDCA and compound.; type: ADME, organism-based; conditions: in vivo; method in brief: as §2
[8] = Critical Micellar concentration was determined; type: ADME
Method in brief: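 Measured in water from surface tension, using the maximum bubble-pressure method.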

[9] = tested on: Rattus norvegicus; test: Bile flow in Bile Fistula rats after iv coinfusion of TCDCA and compound.; type: ADME, organism-based; conditions: in vivo; method in brief: as §2
[10] = tested on: Rattus norvegicus; test: Calcium output in Bile Fistula rats after iv coinfusion of TCDCA and compound.; type: ADME, organism-based; conditions: in vivo; method in brief: as §2
[11] = tested on: Rattus norvegicus; test: Maximum biliary secretion rate of TCDCA after iv coinfusion in Bile fistula rats.; type: ADME, organism-based; conditions: in vivo; method in brief: as §2
[12] = tested on: Rattus norvegicus; test: Maximum biliary secretion rate of bile acids after iv coinfusion in Bile fistula rats.; type: ADME, organism-based; conditions: in vivo; method in brief: as §2
[13] = tested on: Rattus norvegicus; test: Secretion of Bile acids in Bile Fistula rats after the iv administration of compound, expressed as the maximum secretion rate i; type: ADME, organism-based; conditions: in vivo; method in brief: as §1
[14] = tested on: Rattus norvegicus; test: Secretion of Bile in Bile Fistula rats after the iv administration of compound, expressed as the maximum secretion rate; type: ADME, organism-based; conditions: in vivo; method in brief: as §1
[15] = tested on: Rattus norvegicus; test: Secretion of cholesterol in Bile Fistula rats after the iv administration of compound, expressed as the maximum secretion rate i; type: ADME, organism-based; conditions: in vivo; method in brief: as §1
[16] = tested on: Rattus norvegicus; test: Secretion of phospholipid in Bile Fistula rats after the iv administration of compound, expressed as the maximum secretion rate i; type: ADME, organism-based; conditions: in vivo; method in brief: as §1
[17] = Relative lipophilicity was determined; type: physicochemical; conditions: C-18 reverse phase HPLC
Method in brief: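 C-18 reverse-phase HPLC run isocratically at 0.9 mL/min. Mobile phase 65% (v/v) aqueous methanol with 2 mM ammonium acetate, pH 7, so that all bile acids are fully ionized.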

[18] = tested on: cholylglycine hydrolase; test: The compound was incubated with cholylglycine hydrolase and tested for determining the stability towards C-24 Deamination; type: ADME; conditions: cholylglycine hydrolase
[19] = The compound was incubated with human stools and tested for determining the stability towards C-24 Deamination; type: ADME, organism-based; conditions: in the assay text read “7-dehydroxylation” for “C-24 Deamination”
Method in brief: (§3)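 Homogenized fresh human stool (500 mg) in 5 mL chopped meat-glucose medium; bile acid added at 0.05 mM final; 37 °C. Sampled at 0–72 h and stopped with 30% KOH. Bile acids recovered by C-18 solid-phase extraction, then analyzed by TLC and by HPLC with 75% methanol/15 mM ammonium acetate, pH 5.4.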

[20] = Partition coefficient (logP); type: physicochemical; conditions: octanol/water
Method in brief: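 Octanol/water partition coefficient of the protonated species, calculated rather than measured.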

[21] = Acidity constant was determined; type: ADME
[22] = Critical micellar pH was determined
Method in brief: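 20 mL of 50 mM bile salt solution titrated with 0.1 M HCl. CMpH is taken as the pH at which precipitate of the protonated form is first seen by turbidity at 500 nm. Confirmed by back-titration with 0.1 M NaOH until the suspension clears.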

[23] = The compound was incubated with human stools and tested for determining the stability towards 7 dehydroxylation; type: ADME
[24] = The compound was incubated with human stools and tested for determining the stability towards 7-dehydroxylation; type: ADME, organism-based; method in brief: as §3

| SMILES | Rs [1] [µM/min/kg] | Rs [2] [mL/h/kg] | Rs [3] [nM/min/kg] | Rs [4] [µM/min/kg] | solubility [5] [µM] | [ALP]max [6] [IU/L] | [LDH]max [7] [UI l-1] | CMC [8] [mM] | Smax [9] [mL/h/kg] | Smax [10] [µM/min/kg] | Smax [11] [µM/min/kg] | Smax [12] [µM/min/kg] | Smax [13] [µM/min/kg] | Smax [14] [mL/h/kg] | Smax [15] [nM/min/kg] | Smax [16] [µM/min/kg] | rK [17] | half-life [18] [h] | logP [20] | pKa [21] | other results |
| --- | --- | --- | --- | --- | --- | --- | --- | --- | --- | --- | --- | --- | --- | --- | --- | --- | --- | --- | --- | --- | --- |
| C[C@H](CCC(=O)NCCS(=O)(=O)O)[C@H]1CC[C@H]2[C@@H]3[C@H](O)C[C@@H]4C[C@H](O)CC[C@]4(C)[C@H]3C[C@H](O)[C@]12C [TAUROCHOLIC ACID] |  |  |  |  |  |  |  |  |  |  |  |  |  |  |  |  |  | 4 |  |  | half-life [23]: 6 h |
| CC(CCC(=O)NCC(=O)O)C1CC[C@H]2[C@@H]3C[C@H](O)C4C[C@H](O)CCC4(C)[C@H]3CCC12C (some centres undefined) |  |  |  |  |  |  |  |  |  |  |  |  |  |  |  |  |  | 5 |  |  |  |

More lines, main results first:

| Rs [1] [µM/min/kg] | Rs [2] [mL/h/kg] | Rs [3] [nM/min/kg] | Rs [4] [µM/min/kg] | solubility [5] [µM] | [ALP]max [6] [IU/L] | [LDH]max [7] [UI l-1] | CMC [8] [mM] | Smax [9] [mL/h/kg] | Smax [10] [µM/min/kg] | Smax [11] [µM/min/kg] | Smax [12] [µM/min/kg] | Smax [13] [µM/min/kg] | Smax [14] [mL/h/kg] | Smax [15] [nM/min/kg] | Smax [16] [µM/min/kg] | rK [17] | half-life [18] [h] | logP [20] | pKa [21] | SMILES | other results |
| --- | --- | --- | --- | --- | --- | --- | --- | --- | --- | --- | --- | --- | --- | --- | --- | --- | --- | --- | --- | --- | --- |
| 1.4 | 2.82 | 46 | 0.21 | 52 (≈ 25.5 µg/mL) | 57 | 95 | 25 | 4.98 | 0.42 | 3.88 | 3.02 | 5.7 | 4.02 | 60 | 0.34 | 0.94 | > 72 | 4.41 | 3.9 | CC(CCC(=O)N1CCC[C@@H]1C(=O)O)C1CC[C@H]2[C@@H]3C[C@H](O)C4C[C@H](O)CC[C@]4(C)[C@H]3CC[C@]12C (some centres undefined) | half-life [19]: > 72 h; CMpH [22]: 6.6 |
| 1.8 | 2.28 | 23 | 0.26 | 60 (≈ 30.3 µg/mL) | 34 | 48 | 30 | 6 | 0.39 | 5.07 | 3.41 | 6 | 3.6 | 52 | 0.28 | 0.85 | > 72 | 3.71 | 3.9 | CC(CCC(=O)N1CCC[C@@H]1C(=O)O)C1CC[C@H]2[C@@H]3[C@H](O)[C@H](O)C4C[C@H](O)CC[C@]4(C)[C@H]3CC[C@]12C (some centres undefined) | half-life [19]: > 72 h; CMpH [22]: 6.6 |
| 0.8 | 2.64 | 12 | 0.12 | 30 (≈ 15.6 µg/mL) | 30 | 14 | 29 | 5.04 | 0.71 | 6.96 | 4.67 | 11.1 | 5.4 | 28 | 0.28 | 0.7 | > 72 | 3.86 | 3.5 | CO[C@H]1C[C@H](C(=O)O)N(C(=O)CCC(C)C2CC[C@H]3[C@@H]4[C@@H](O)CC5C[C@H](O)CC[C@]5(C)[C@H]4CC[C@]23C)C1 (some centres undefined) | half-life [24]: > 72 h; CMpH [22]: 6.5 |
